{"data": "Measured values pooled from the literature", "target": "TGF-beta receptor type-2 (TGFBR2, Homo sapiens, UniProt P37173)", "note": "Lines come from different studies, so protocols differ."}
{"Structure (SMILES)": "C[C@@H]1CCN(c2nccc(-c3cnn4ncccc34)n2)C1", "test": "binding", "conditions": "1 µM", "remaining binding": "100%"}
{"Structure (SMILES)": "C=CC(=O)N1CCC(C(=O)NCC(=O)N2CCN(c3nc(-c4cnc(N)nc4C(F)F)nc(N4CCOCC4)n3)CC2)CC1", "test": "binding, competition with immobilised ligand", "conditions": "1 µM", "remaining binding": "88%"}
{"Structure (SMILES)": "Cc1cnn2ncc(-c3ccnc(N(C)C)n3)c2c1", "test": "binding", "conditions": "1 µM", "remaining binding": "80%"}
{"Structure (SMILES)": "CO[C@@H](C)c1c(Nc2ccc([C@@H](N(C)C(=O)C3CCS(=O)(=O)CC3)C(F)(F)F)cc2)cnc2cc(Cl)nn12", "test": "cell-free assay, competition with immobilised ligand", "conditions": "1 µM", "remaining binding": "100%"}
{"Structure (SMILES)": "COc1ccnn2ncc(-c3ccnc(N(C)C)n3)c12", "test": "binding", "conditions": "1 µM", "remaining binding": "100%"}
{"Structure (SMILES)": "O=C(NCCCN1CCOCC1)c1ccc(Nc2nccc(-c3cc4ccccc4s3)n2)cc1", "test": "binding, competition with immobilised ligand", "conditions": "1 µM", "remaining binding": "64%"}
{"Structure (SMILES)": "CC1CCCN1c1nccc(-c2cnn3ncccc23)n1 (stereo not drawn)", "test": "binding", "conditions": "1 µM", "remaining binding": "100%"}
{"Structure (SMILES)": "O=C(Nc1c[nH]nc1C(=O)NC1CCNCC1)c1cc(F)cc(F)c1", "test": "binding, competition with immobilised ligand", "conditions": "1 µM", "remaining binding": "90%"}
{"Structure (SMILES)": "O=C(c1ccc(Nc2nccc(-c3cc4ccccc4s3)n2)cc1)N1CCC(N2CCCC2)CC1", "test": "binding, competition with immobilised ligand", "conditions": "1 µM", "remaining binding": "88%"}
{"Structure (SMILES)": "O=C(O)[C@@H]1[C@@H](Cn2nnc3ccccc3c2=O)CC[C@H]1C(=O)c1ccc(OCCC2CCOCC2)cc1", "test": "cell-free assay, competition with immobilised ligand", "conditions": "1 µM", "remaining binding": "100%"}
{"Structure (SMILES)": "Nc1ncc2c(n1)-c1c([nH]c3ccc(C#CC4CC4)cc13)CCCC2", "test": "binding, competition with immobilised ligand", "conditions": "1 µM", "remaining binding": "100%"}
{"Structure (SMILES)": "COc1cccc(CNC(=O)c2nc3scc(COCc4ccc(C(=O)O)cc4)c3c(=O)[nH]2)c1", "test": "cell-free assay, competition with immobilised ligand", "conditions": "1 µM", "remaining binding": "97%"}
{"Structure (SMILES)": "COc1cnc(Nc2cccc(S(N)(=O)=O)c2)nc1N1CCN(c2ccccc2)C(=O)C1", "test": "binding, competition with immobilised ligand", "conditions": "1 µM", "remaining binding": "100%"}
{"Structure (SMILES)": "O=C(c1ccc(Nc2ncc(Cl)c(-c3ccc(Cl)s3)n2)cc1)N1CCC(N2CCCC2)CC1", "test": "binding, competition with immobilised ligand", "conditions": "1 µM", "remaining binding": "100%"}
{"Structure (SMILES)": "COc1ncc2cc3ccccc3nc2c1C#N", "test": "cell-free assay, competition with immobilised ligand", "conditions": "5 µM", "remaining binding": "100%"}
{"Structure (SMILES)": "O=C1CCc2cc(Nc3cc(OC4CCOCC4)c([N+](=O)[O-])cc3Cl)ccc2N1", "test": "cell-free assay, competition with immobilised ligand", "conditions": "1 µM", "remaining binding": "98%"}
{"Structure (SMILES)": "c1cnn2ncc(-c3ccnc(N4CCC45COC5)n3)c2c1", "test": "binding", "conditions": "1 µM", "remaining binding": "36%"}
{"Structure (SMILES)": "O=C(NS(=O)(=O)c1ccc(NCC2CCOCC2)c([N+](=O)[O-])c1)c1ccc(N2CCN(Cc3ccc(C(F)(F)F)cc3-c3ccc(Cl)cc3)CC2)cc1Oc1cnc2[nH]ccc2c1", "test": "cell-free assay, competition with immobilised ligand", "conditions": "1 µM", "remaining binding": "76%"}
{"Structure (SMILES)": "CN(C)c1ncc(F)c(-c2cnn3ncccc23)n1", "test": "binding", "conditions": "1 µM", "remaining binding": "100%"}
{"Structure (SMILES)": "CC1=C(C#N)[C@@H](c2ccc3[nH]nc(C)c3c2)C(C#N)=C(c2ccc(Cl)cc2)N1", "test": "cell-free assay, competition with immobilised ligand", "conditions": "1 µM", "remaining binding": "74.6%"}
{"Structure (SMILES)": "CNC(=O)[C@@H]1CC[C@@H](n2c(-c3ccc4cnccc4c3)nc3ccc(C(=O)NCc4cccc(C(N)=O)c4)cc32)C1", "test": "binding, competition with immobilised ligand", "conditions": "1 µM", "remaining binding": "100%"}
